KLK7 zymogen act: proKLK7 zymogen activators, primary screen, biochemical, fluorescence intensity; purified proKLK7, EDANS-DABCYL substrate fluorescence; 100% is mature enzyme control, 0% vehicle; Kallikrein-7 (Homo sapiens), P49862; activation, % at 7 µM; AID 652039, 2013; 370,000 compounds, 0.9% hits;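 active means activation above the mean of all tested compounds plus 3 SD, computed per campaign excluding outliers beyond control limits, cut at about 13% in these data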
Wee1 degr inh: Wee1 degradation inhibitors, primary screen, cell-based, HeLa, Wee1K328M-luciferase, luminescence | Wee1-like protein kinase (Homo sapiens), P30291 | HeLa Luc-Wee1K328M stability; 100% = proteasome inhibitor MG132 effect | reporter increase, % at 5 µM | 220,000 compounds, 1.2% hits;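 active means activation above the mean of all tested compounds plus 3 SD, set per screening run, cut at about 8.8% in these data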;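 further: cells exposed to compound for 20 h before luminescence read; 0% = DMSO alone and 100% = MG132 at 30 µM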
Target sequence (P30291 whole entry K328M): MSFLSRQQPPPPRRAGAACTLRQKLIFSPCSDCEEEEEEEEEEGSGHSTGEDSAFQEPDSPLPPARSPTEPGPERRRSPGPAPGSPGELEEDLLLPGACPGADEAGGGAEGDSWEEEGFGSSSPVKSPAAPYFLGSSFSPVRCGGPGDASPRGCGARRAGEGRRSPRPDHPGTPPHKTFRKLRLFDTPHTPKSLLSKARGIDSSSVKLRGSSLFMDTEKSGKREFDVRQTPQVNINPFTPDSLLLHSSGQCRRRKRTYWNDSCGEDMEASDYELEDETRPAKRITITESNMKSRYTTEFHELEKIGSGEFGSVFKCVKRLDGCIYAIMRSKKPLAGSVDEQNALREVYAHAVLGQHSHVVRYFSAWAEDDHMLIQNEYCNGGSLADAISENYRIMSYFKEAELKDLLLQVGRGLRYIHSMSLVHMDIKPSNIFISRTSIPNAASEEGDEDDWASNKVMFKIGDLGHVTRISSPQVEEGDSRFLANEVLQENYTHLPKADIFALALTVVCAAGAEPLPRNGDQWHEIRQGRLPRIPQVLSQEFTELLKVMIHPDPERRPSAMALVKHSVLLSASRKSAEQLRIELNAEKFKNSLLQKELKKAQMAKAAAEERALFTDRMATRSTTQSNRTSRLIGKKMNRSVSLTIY
RanGTP-Imp inh: inhibitors of RanGTP-importin-beta interaction, primary screen, biochemical, FRET, CFP-Ran, YFP-importin-beta, homogeneous. AID 2216, 2009. 300,000 compounds, 1.1% hits. cell-free CFP-Ran/YFP-importin-beta FRET ratio. Ran GTPase (GTP-bound) - importin-beta complex. inhibition, % (no concentration beside the values);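 active means more than half of the replicate wells show a fall in the fluorescence ratio signal beyond about 16%, limit read from the data, passing the limit was not always enough; inconclusive means exactly half of the replicate wells pass the set limit; inactive means fewer than half of replicates pass the limit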;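 further: 0% = DMSO wells and 100% = Ran loaded with GDP instead of GTP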
Runt-SMMHC FRET: inhibitors of RUNX1 Runt–CBFb-SMMHC binding, primary screen, biochemical, FRET, Cerulean-Runt, Venus-CBFb-SMMHC, uHTS; inhibition, % at 20 µM; Cerulean-Runt/Venus-CBFb-SMMHC FRET ratio 530/480, 1 h; 220,000 compounds, 0.74% hits; Runt-related transcription factor 1 (Homo sapiens) + Core-binding factor subunit beta …; AID 1434, 2008;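 active means mean inhibition across duplicate retests at 20 µM reaching about 50%, limit read from the data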;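 further: 0% = DMSO wells and 100% = wells with excess untagged CBFb-SMMHC; inhibitors lower the FRET ratio by blocking Runt binding to CBFb-SMMHC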
Runt-CBFb FRET: inhibitors of RUNX1 Runt–CBFb binding, primary screen, biochemical, FRET, Cerulean-Runt, Venus-CBFb, uHTS. Cerulean-Runt/Venus-CBFb FRET ratio 530/480, 1 h. inhibition, % at 20 µM. 220,000 compounds, 0.46% hits. AID 1496, 2009;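 active means inhibition over about 50% at 20 µM in the single-dose screen, limit read from the data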;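 further: 0% = DMSO wells and 100% = excess unlabeled CBFb competitor control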
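Assay system: Cerulean-Runt domain fusion protein, energy donor; Signal: fluorescence energy transfer, 422 nm excitation, 530/480 nm emission; Timing: 1 h compound exposure, room temperature; Control set: unlabeled CBFb; Medium: Tris buffer pH 7.5 with salts and BSA; Compound: single test concentration of 20 µM, 1% DMSO final; Probe or stimulus: Venus-CBFb 100 nM.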
AI-2 QS modul: Vibrio harveyi AI-2 quorum sensing modulators, primary screen, JMH597 strain, luminescence/OD600 ratio | Vibrio harveyi JMH597 AI-2 luminescence/OD600 ratio, 9 h; hits give low values; strain lacks LuxN and CqsS sensors; 0 = neutral-control median | AID 2094, 2009 | 300,000 compounds, 0.4% hits | activity change, % at 7.5 µM; in the data active means activity change below about -75%, passing the limit was not always enough; inconclusive means no clear call, values can overlap the other calls;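 further: luminescence divided by OD600 gain over 9 h not by final OD600 alone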
proKLK7 act conf: proKLK7 zymogen activators, confirmation, biochemical, fluorescence intensity, triplicate; AID 686949, 2013; purified proKLK7, EDANS-DABCYL substrate fluorescence; scaled: vehicle 0, mature enzyme 100; 3,200 compounds, 68% hits; shares compounds with KLK7 zymogen act; activation, % at 7 µM;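 active means activation, as change over the incubation, above the mean of all tested compounds plus 3 SD, cut at about 13% in these data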
EDANS interfere: EDANS-DABCYL substrate optical interference, artefact control for kallikrein-7 zymogen activator project, biochemical, fluorescence intensity, high throughput | AID 686952, 2013 | no enzyme, 4 h; solvent 0%, active enzyme control 100% | 3,200 compounds, 80% hits | activation, % at 7 µM | shares compounds with KLK7 zymogen act;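 active means activation above the all-compound mean plus 3 SD, ignoring values outside control-based bounds, cut at about 4.8% in these data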;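 further: value is the 4 h activation minus the activation read at time zero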
* marks the source's active call; other numbers are inactive results. An excerpt weighted towards active compounds, which were near 2.9% of everything screened.

For Cc1ccc2nc(Cl)c(/C=N/n3c(C)nnc3C)cc2c1 the results were KLK7 zymogen act -0.9, Wee1 degr inh 2.9, RanGTP-Imp inh -2.6, Runt-SMMHC FRET -1.7, Runt-CBFb FRET 0.5 and AI-2 QS modul 17.7.
CC1CC(C)CN(CC(=O)N2CCc3[nH]c4ccccc4c3C2)C1 (configuration not stated) was read as KLK7 zymogen act 10.3, Wee1 degr inh 0.7, RanGTP-Imp inh 7.7, Runt-SMMHC FRET -26.2, Runt-CBFb FRET -16.8 and AI-2 QS modul 21.4.
`COc1ccc(C2C3=C(CCCC3=O)Nc3nc4ccccc4n32)cc1OC` (configuration not stated) gave Wee1 degr inh 2.6.
`S=C(NCCCN1CCOCC1)Nc1cccc(Cl)c1` gave KLK7 zymogen act -0.4, Wee1 degr inh -0.3, RanGTP-Imp inh 2.5, Runt-SMMHC FRET 0.0, Runt-CBFb FRET 0.1 and AI-2 QS modul 19.2.
For Cc1nc2c(C)cccn2c(=O)c1NC(=O)c1ccco1 the results were KLK7 zymogen act -0.4, RanGTP-Imp inh -3.2 and AI-2 QS modul 8.9.
Screening COC(=O)CCSc1nc(N2CCOCC2)c2c(c1C#N)CC(C)(C)OC2 returned KLK7 zymogen act -0.7, RanGTP-Imp inh 7.7 and AI-2 QS modul 7.0.
COc1cc(NS(=O)(=O)c2ccc3c(c2)NC(=O)CO3)cc(OC)c1 was read as KLK7 zymogen act 0.4, RanGTP-Imp inh -1.1 and AI-2 QS modul -8.9.
Screening CCOC(=O)c1c(-c2ccccc2)cn2c(C)cc(C)nc12 returned KLK7 zymogen act 12.7*, Wee1 degr inh -2.4, RanGTP-Imp inh -1.3, Runt-SMMHC FRET 10.0, Runt-CBFb FRET 3.2, AI-2 QS modul 19.5, proKLK7 act conf 5.9 and EDANS interfere -1.6.
For CC(CCC(=O)O)C1CCC2C3C(O)CC4CC(O)CCC4(C)C3CC(O)C12C (configuration not stated) the results were KLK7 zymogen act 0.4, RanGTP-Imp inh -1.7 and AI-2 QS modul 11.3.
For CCOC(=O)c1cc(C)[nH]c(=O)c1C#N the results were KLK7 zymogen act 42.4*, Wee1 degr inh 3.2, RanGTP-Imp inh 7.7, Runt-SMMHC FRET 56.2*, Runt-CBFb FRET 26.2, AI-2 QS modul 21.8, proKLK7 act conf 65.5* and EDANS interfere 74.4*.
CCN(CC)CCOC(=O)c1ccc(NC(=O)CNC(=O)C2CCCCC2)cc1 was read as KLK7 zymogen act -0.1, Wee1 degr inh 2.4, RanGTP-Imp inh 3.3, Runt-SMMHC FRET -1.6, Runt-CBFb FRET 0.4 and AI-2 QS modul 5.3.
`CC(C)(C)c1ccc(OC(=O)Nc2ccc(O)c(C(=O)O)c2)cc1` gave KLK7 zymogen act 12.7*, Wee1 degr inh -3.3, RanGTP-Imp inh -1.6, Runt-SMMHC FRET -4.9, Runt-CBFb FRET 2.2, AI-2 QS modul 5.6, proKLK7 act conf 14.4* and EDANS interfere 12.4*.
Screening Nc1ccc2ccc(O)cc2c1 returned KLK7 zymogen act 0.7.
CN1CC=C2C(C#N)=C(N)C(C#N)(C#N)C(c3ccsc3)C2C1 (configuration not stated) was read as KLK7 zymogen act 15.4*, Wee1 degr inh -1.1, RanGTP-Imp inh 65.3*, Runt-SMMHC FRET 80.4*, Runt-CBFb FRET 66.1*, AI-2 QS modul -7.0, proKLK7 act conf 56.9* and EDANS interfere 54.6*.
CCN(CC(=O)NCc1ccc(F)cc1)C(=O)C1CCN(S(=O)(=O)c2ccc(C(C)C)cc2)CC1 was read as KLK7 zymogen act 0.1.
Screening CCn1c(O)c(C=Nc2ccccc2)sc1=O returned KLK7 zymogen act 0.0, Wee1 degr inh -0.9, RanGTP-Imp inh 0.9, Runt-SMMHC FRET 46.8, Runt-CBFb FRET 5.8 and AI-2 QS modul 5.8.
`O=C(O)C1Cc2c([nH]c3ccccc23)C(c2ccc3c(c2)OCO3)N1` (configuration not stated) gave KLK7 zymogen act -0.2, Wee1 degr inh -1.8, RanGTP-Imp inh -3.1, Runt-SMMHC FRET 47.6, Runt-CBFb FRET 4.1 and AI-2 QS modul 14.6.
COc1ccc2c(CN3CCCCC3)cc(=O)oc2c1 was read as KLK7 zymogen act 22.8*, proKLK7 act conf 2.6 and EDANS interfere 1.3.
Screening CCN(CC)C(=O)[C@H]1C[C@H](CC(=O)NCCN2CCOCC2)C(=O)N2CCc3c([nH]c4cc(-c5ccco5)ccc34)[C@]12C returned KLK7 zymogen act 120.4*, proKLK7 act conf 148.5* and EDANS interfere 194.5*.
`CC(=O)N1CCC2(CC1)CC(=O)c1cc(OCC(=O)NCc3ccco3)ccc1O2` gave KLK7 zymogen act 27.7*, Wee1 degr inh -2.9, RanGTP-Imp inh -1.0, Runt-SMMHC FRET 6.4, Runt-CBFb FRET 3.5, AI-2 QS modul 20.2, proKLK7 act conf 48.4* and EDANS interfere 49.3*.
Screening CCCCc1ccc(NC(=O)CC(C)=O)cc1 returned KLK7 zymogen act 0.0, Wee1 degr inh -0.9, RanGTP-Imp inh -0.5, Runt-SMMHC FRET 0.3, Runt-CBFb FRET 0.2 and AI-2 QS modul 16.1.
COc1ccc(OC)c(/C=C/C(=O)OCC(=O)NCc2ccccc2)c1 was read as KLK7 zymogen act 14.7*, proKLK7 act conf 3.6 and EDANS interfere 8.3*.
For Cc1ccc2nc(-c3ccc4c(c3)OCCO4)cn2c1 the results were KLK7 zymogen act 5.3, Wee1 degr inh -3.0, RanGTP-Imp inh -3.7, Runt-SMMHC FRET -1.1, Runt-CBFb FRET -14.9 and AI-2 QS modul 5.8.
Cc1nc2c(C)cccc2c2c1CCN2c1ccccc1F was read as KLK7 zymogen act 157.4*, Wee1 degr inh -1.0, RanGTP-Imp inh 2.4, Runt-SMMHC FRET 2.4, Runt-CBFb FRET 1.6, AI-2 QS modul 16.5, proKLK7 act conf 61.3* and EDANS interfere 68.6*.

Source: PubChem (several laboratories)
